Experimental data collected from several papers.
Each line is one published result; the experiments were not run side by side.
Cell line: HL-60
Effect on: cell growth or viability

With Nc1ccccc1NC(=O)c1ccc(Cn2cnc3c(Nc4ccc(Br)cc4F)ncnc32)cc1 the IC50 was 0.99 µM (MTT; 72 h).
The IC50 of Nc1cccc2c1C(=O)N(C1CCC(=O)NC1=O)C2=O (stereo not drawn) is reported as > 10 µM (CCK-8; 7 days).
For O=C(CSc1nc2ccccc2s1)N/N=C/c1ccc(OCC(=O)Nc2cccc(Cl)c2)cc1, the IC50 was > 100 µM (MTS; 72 h).
c1ccc(-c2cc(CNc3cccc4cccnc34)on2)cc1 has an IC50 of 79.6 µM (MTS; 72 h).
With O=C(NO)c1ccc(Cn2cnc3c(Nc4cccc([N+](=O)[O-])c4)ncnc32)cc1 the IC50 was 1.86 µM (MTT; 72 h).
FC(F)(F)c1cc(OCc2cc(-c3ccccc3)no2)c2ccccc2n1 gave an IC50 of > 100 µM (MTS; 72 h).
With COc1cc([C@@H]2c3cc4c(cc3[C@@H](O[C@@H]3O[C@@H]5CO[C@@H](C)O[C@H]5[C@H](O)[C@H]3O)[C@H]3COC(=O)[C@H]23)OCO4)cc(OC)c1O the IC50 was 0.3 µM (MTS; 72 h).
COc1ccc(Nc2ncnc3c2ncn3Cc2ccc(C(=O)Nc3ccccc3N)cc2)cc1 gave an IC50 of 4.12 µM (MTT; 72 h).
With O=c1cc(OCc2cc(-c3ccccc3)no2)c2ccccc2o1 the IC50 was > 100 µM (MTS; 72 h).
For COc1cc([C@@H]2c3cc4c(cc3[C@@H](O[C@@H]3O[C@@H]5CO[C@@H](C)O[C@H]5[C@H](O)[C@H]3O)[C@H]3COC(=O)[C@H]23)OCO4)cc(OC)c1O, the IC50 was 1.22 µM (XTT; 75 h).
For c1ccc(-c2cc(CNc3cccc4cccnc34)on2)nc1, the IC50 was 64.8 µM (MTS; 72 h).
O=C(CSc1nc2ccccc2s1)N/N=C/c1ccc(OCC(=O)Nc2ccc(Br)cc2)cc1 gave an IC50 of > 100 µM (MTS; 72 h).
